Measurements from different studies.
Each line is one published result; the experiments were not run side by side.
Route: intravenous

Structure (SMILES)	system	setting	quantity	value
CCCC[C@@H]1NC(=O)[C@H](Cc2ccc(O)cc2)NC(=O)[C@@H]2CCCN2C(=O)[C@H](CC(=O)O)NC(=O)[C@H](C)NC(=O)[C@H](Cc2ccccc2)NC(=O)[C@@H]2CSCCC(=O)N3CN(CN(C3)C(=O)CCSC[C@@H](C(=O)N[C@@H](CNC(=O)CCc3cn(CCOCCOCCOCCN(CCOCCOCCOCCC(=O)N[C@H]4CSCCC(=O)N5CN6CN(C5)C(=O)CCSC[C@H](NC(=O)[C@@H](CC(=O)O)NC(=O)[C@H](Cc5cccc7ccccc57)NC(=O)[C@@H]5CCCN5C4=O)C(=O)N[C@@H](CCSC)C(=O)N[C@@H](CCCCNC(=N)N)C(=O)N[C@@H](CC(=O)O)C(=O)N[C@@H](Cc4c[nH]c5ccccc45)C(=O)N[C@@H](CO)C(=O)N[C@@H]([C@@H](C)O)C(=O)N4CCC[C@H]4C(=O)N4C[C@H](O)C[C@H]4C(=O)N[C@@H](Cc4c[nH]c5ccccc45)C(=O)N[C@H](C(N)=O)CSCCC6=O)CCOCCOCCOCCn4cc(CCC(=O)NC[C@H](NC(=O)[C@@H]5CSCCC(=O)N6CN7CN(C6)C(=O)CCSC[C@H](NC(=O)[C@H](Cc6ccc(O)cc6)NC(=O)[C@@H]6CCCN6C(=O)[C@@H](C)NC(=O)[C@H](CCC(=O)O)NC(=O)[C@@H]6CCCN6C(=O)[C@H](CC(C)(C)C)NC(=O)[C@@H](NC(C)=O)CSCCC7=O)C(=O)N[C@@H](Cc6ccccc6)C(=O)N[C@@H](C)C(=O)N[C@@H](CC(=O)O)C(=O)N6CCC[C@H]6C(=O)N[C@@H](Cc6ccc(O)cc6)C(=O)N[C@@H](CCCC)C(=O)N5)C(N)=O)nn4)nn3)C(N)=O)NC1=O)C(=O)CCSC[C@H](NC(C)=O)C(=O)N[C@@H](CC(C)(C)C)C(=O)N1CCC[C@H]1C(=O)N[C@@H](CCC(=O)O)C(=O)N[C@H](C)C(=O)N1CCC[C@H]1C(=O)N[C@@H](Cc1ccc(O)cc1)C(=O)N2	rat, plasma	2 mg/kg	clearance	8.7 mL/min/kg
N=c1c2c(-c3ccccc3)c(-c3ccccc3)n(Cc3ccccc3)c2ncn1[C@H]1CC[C@H](O)CC1	male Sprague-Dawley rat, plasma	2 mg/kg, single dose	clearance	19.6 mL/min/kg
O=C1c2cc(COc3ccccc3)nn2CCC1c1ccc(F)cc1 (stereo not drawn)	male Sprague-Dawley rat, plasma	0.2 mg/kg	clearance	120 mL/min/kg
CN(C)C(=O)Oc1cc(OC(=O)N(C)C)cc(-c2cc3ccc(O)cc3o2)c1	male rat, plasma	5 mg/kg	clearance	140 mL/min/kg
[2H]C([2H])(c1cc(F)c(F)cc1F)n1c(=O)n(Cc2ncn(C)n2)c(=O)[nH]/c1=N\c1cc2cn(C)nc2cc1Cl	male Sprague-Dawley rat, plasma	5 mg/kg	clearance	1.11 mL/min/kg
Cc1cc(C)nc(Nc2ncc(C(=O)NCCc3c(C)[nH]c4ccccc34)cn2)c1	Sprague-Dawley rat, plasma	–	clearance	81 mL/min/kg
Cn1cnc(Cn2c(=O)[nH]/c(=N\c3cc4cn(C)nc4cc3Cl)n(Cc3cc(F)c(F)cc3F)c2=O)n1	male Sprague-Dawley rat, plasma	5 mg/kg	clearance	1.03 mL/min/kg
CCCCCCCC(=O)N[C@@H](CCCCN)C(=O)N[C@@H](CCCCN)C(=O)N[C@@H](C)C(=O)N[C@@H](CC(C)C)C(=O)N[C@@H](CCCCN)C(=O)N[C@@H](CC(C)C)C(=O)N[C@@H](C)C(=O)N[C@@H](CCCCN)C(=O)N[C@@H](CCCCN)C(=O)N1CCC[C@H]1C(=O)N[C@@H](CC(C)C)C(=O)N[C@@H](CCCCN)C(=O)N[C@@H](CC(C)C)C(=O)N[C@@H](CC(C)C)C(=O)N[C@@H](CCCCN)C(N)=O	male Sprague-Dawley rat, blood	3 mg/kg, infusion	clearance	192 mL/min/kg
CCCC[C@@H]1NC(=O)[C@H](Cc2ccc(O)cc2)NC(=O)[C@@H]2CCCN2C(=O)[C@H](CC(=O)O)NC(=O)[C@H](C)NC(=O)[C@H](Cc2ccccc2)NC(=O)[C@@H]2CSCCC(=O)N3CN(CN(C3)C(=O)CCSC[C@H](NC(C)=O)C(=O)N[C@@H](CC(C)(C)C)C(=O)N[C@@H](CCC(=O)O)C(=O)N[C@@H](CCC(=O)O)C(=O)N[C@H](CCCCNC(=O)CCc3cn(CCOCCOCCOCCN(CCOCCOCCOCCC(=O)N[C@H]4CSCCC(=O)N5CN6CN(C5)C(=O)CCSC[C@H](NC(=O)[C@@H](CC(=O)O)NC(=O)[C@H](Cc5cccc7ccccc57)NC(=O)[C@@H]5CCCN5C4=O)C(=O)N[C@@H](CCSC)C(=O)N[C@@H](CCCCNC(=N)N)C(=O)N[C@@H](CC(=O)O)C(=O)N[C@@H](Cc4c[nH]c5ccccc45)C(=O)N[C@@H](CO)C(=O)N[C@@H]([C@@H](C)O)C(=O)N4CCC[C@H]4C(=O)N4C[C@H](O)C[C@H]4C(=O)N[C@@H](Cc4c[nH]c5ccccc45)C(=O)N[C@H](C(N)=O)CSCCC6=O)CCOCCOCCOCCn4cc(CCC(=O)NCCCC[C@H]5NC(=O)[C@H](CCC(=O)O)NC(=O)[C@H](CCC(=O)O)NC(=O)[C@H](CC(C)(C)C)NC(=O)[C@@H](NC(C)=O)CSCCC(=O)N6CN7CN(C6)C(=O)CCSC[C@H](NC(=O)[C@H](Cc6ccc(O)cc6)NC(=O)[C@@H]6CCCN6C5=O)C(=O)N[C@@H](Cc5ccccc5)C(=O)N[C@@H](C)C(=O)N[C@@H](CC(=O)O)C(=O)N5CCC[C@H]5C(=O)N[C@@H](Cc5ccc(O)cc5)C(=O)N[C@@H](CCCC)C(=O)N[C@H](C(N)=O)CSCCC7=O)nn4)nn3)C(=O)N3CCC[C@H]3C(=O)N[C@@H](Cc3ccc(O)cc3)C(=O)N2)C(=O)CCSC[C@@H](C(N)=O)NC1=O	rat, plasma	2 mg/kg	clearance	11 mL/min/kg
O=C(O)CCCO	male Sprague-Dawley rat, urine	600 mg/kg	renal clearance	1.89 mL/min/kg
CCCC[C@@H]1NC(=O)[C@H](Cc2ccc(O)cc2)NC(=O)[C@@H]2CCCN2C(=O)[C@H](CC(=O)O)NC(=O)[C@H](C)NC(=O)[C@H](Cc2ccccc2)NC(=O)[C@@H]2CSCCC(=O)N3CN(CN(C3)C(=O)CCSC[C@@H](C(=O)N[C@@H](C)C(N)=O)NC1=O)C(=O)CCSC[C@H](NC(=O)[C@H](C)NC(C)=O)C(=O)N[C@@H]([C@@H](C)CC)C(=O)N[C@@H](CCC(=O)O)C(=O)N[C@@H](CCC(=O)O)C(=O)N[C@H](CCCCNC(=O)CCc1cn(CCOCCOCCOCCN(CCOCCOCCOCCC(=O)N[C@H]3CSCCC(=O)N4CN5CN(C4)C(=O)CCSC[C@H](NC(=O)[C@@H](CC(=O)O)NC(=O)[C@H](Cc4cccc6ccccc46)NC(=O)[C@@H]4CCCN4C3=O)C(=O)N[C@@H](CCSC)C(=O)N[C@@H](CCCCNC(=N)N)C(=O)N[C@@H](CC(=O)O)C(=O)N[C@@H](Cc3c[nH]c4ccccc34)C(=O)N[C@@H](CO)C(=O)N[C@@H]([C@@H](C)O)C(=O)N3CCC[C@H]3C(=O)N3C[C@H](O)C[C@H]3C(=O)N[C@@H](Cc3c[nH]c4ccccc34)C(=O)N[C@H](C(N)=O)CSCCC5=O)CCOCCOCCOCCn3cc(CCC(=O)NCCCC[C@H]4NC(=O)[C@H](CCC(=O)O)NC(=O)[C@H](CCC(=O)O)NC(=O)[C@H]([C@@H](C)CC)NC(=O)[C@@H](NC(=O)[C@H](C)NC(C)=O)CSCCC(=O)N5CN6CN(C5)C(=O)CCSC[C@H](NC(=O)[C@H](Cc5ccc(O)cc5)NC(=O)[C@H](CCC(N)=O)NC4=O)C(=O)N[C@@H](Cc4ccccc4)C(=O)N[C@@H](C)C(=O)N[C@@H](CC(=O)O)C(=O)N4CCC[C@H]4C(=O)N[C@@H](Cc4ccc(O)cc4)C(=O)N[C@@H](CCCC)C(=O)N[C@H](C(=O)N[C@@H](C)C(N)=O)CSCCC6=O)nn3)nn1)C(=O)N[C@@H](CCC(N)=O)C(=O)N[C@@H](Cc1ccc(O)cc1)C(=O)N2	rat, plasma	2 mg/kg	clearance	9.8 mL/min/kg
C[C@H](C(=O)N[C@H]1COc2ccccc2[C@@H]1S(C)(=O)=O)c1ccc(F)cc1	male Sprague-Dawley rat, plasma	0.5 mg/kg	clearance	10 mL/min/kg
